In the library only some 3.8% were active in any assay of this set; here they are far more common.
NPY-Y2 antag – antagonists of human neuropeptide Y receptor Y2; NPY-Y2 expressing cells, antagonist mode; inhibition, % at 2.7 µM; AID 793; 0.99% of 140,000 active; P49146; in the data active = inhibition above about 17%;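 also: 0% = vehicle with agonist challenge and 100% = reference antagonist with challenge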
Target sequence (P49146 whole entry, looked up): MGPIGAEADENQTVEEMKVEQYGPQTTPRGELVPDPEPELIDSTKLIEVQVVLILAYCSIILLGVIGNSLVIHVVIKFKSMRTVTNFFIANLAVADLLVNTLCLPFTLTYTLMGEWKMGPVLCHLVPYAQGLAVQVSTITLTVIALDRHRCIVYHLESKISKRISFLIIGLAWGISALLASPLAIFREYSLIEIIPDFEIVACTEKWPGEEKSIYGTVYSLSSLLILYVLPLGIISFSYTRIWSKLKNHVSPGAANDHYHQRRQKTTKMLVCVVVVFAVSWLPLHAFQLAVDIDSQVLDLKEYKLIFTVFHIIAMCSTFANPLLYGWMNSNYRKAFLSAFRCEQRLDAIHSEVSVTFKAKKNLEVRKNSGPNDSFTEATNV
NPY Y1 blocker – blocks the human neuropeptide Y Y1 receptor; 1% of 200,000 active; HEK293-CNG Y1 cells, membrane potential fluorescence; NPY at EC95, then isoproterenol; P25929; inhibition, % at 3.6 µM;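 active = inhibition above the campaign mean inhibition of all tested compounds plus 3 SD, cut at about 20% in these data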;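 also: 0% = DMSO wells given NPY plus isoproterenol and 100% = isoproterenol alone without NPY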
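Test system – HEK293 Y1/CNG channel cell line · Also added – NPY agonist 25 nM, then isoproterenol 1 µM plus Ro 20-1724 25 µM · Compound dosing – one concentration, 3.6 µM, in 0.4% DMSO · Schedule – compound incubation 1 h at room temperature, readout 45 min post-stimulation · Technique – fluorescence, membrane potential probe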
RAM inhibit – yeast RAM network inhibition; S. cerevisiae dse1pr::URA3 reporter, 5-FOA growth OD615, 2 d; analog-sensitive cbk1-as2 kinase mutant strain; inhibition, % at 50 µM; 1.8% of 190,000 active; AID 868;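 active = inhibition above a set limit, 3 SD over mean compound inhibition, cut at about 8.4% in these data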;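 also: 0% = DMSO-only wells with no growth and 100% = 10 µM 1-NA-PP1 full growth; inhibition rescues growth on 5-FOA so higher OD means more RAM inhibition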
NPY1 pot ag – potentiates or activates human NPY-Y1 receptor | 0.37% of 220,000 active | activation, % at 3.6 µM | AID 1304 | NPY-Y1 expressing cells, potentiator/agonist activation; in the data active = activation above about 33%, passing the limit was not always enough;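 also: cells stimulated with NPY at EC10 then isoproterenol at EC100; 0% = low agonist plus stimulus and 100% = saturating agonist plus stimulus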
NPY-Y2 PAM-ag – human NPY-Y2 potentiation or agonism, primary screen; P49146; cells expressing NPY-Y2, potentiator/agonist read-out; activation, % at 3.6 µM; 0.45% of 220,000 active; AID 1359; in the data active = activation above about 27%;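 also: cells stimulated with NPY near EC25 plus isoproterenol at EC100; 0% = vehicle plus submaximal agonist and 100% = vehicle plus saturating agonist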
INS promoter inh – TRM-6 insulin promoter activity inhibition | TRM-6 cells, insulin promoter-eGFP reporter, imaging; reporter expression induced with tamoxifen | inhibition, % at 2 µM | 0.9% of 130,000 active | AID 1273;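 active = inhibition above the mean plus 3 SD, with well images judged a real hit on visual review, cut at about 60% in these data, passing the limit was not always enough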
Active calls of the source: *; i = inactive; x = not tested or not shown.

SMILES | NPY-Y2 antag | NPY Y1 blocker | RAM inhibit | NPY1 pot ag | NPY-Y2 PAM-ag | INS promoter inh
O=C(O)COc1ccccc1/C=N/NC(=O)CN1CCN(Cc2ccc(Cl)cc2)CC1 | x | x | x | 19.5 | 6.0 | x
COc1ccc(/C=C2\SC(=NCc3ccccc3)N(Cc3ccccc3)C2=O)cc1OC | 1.4 | 0.1 | 9.4* | 7.2 | -7.7 | -8.7
CN(C)S(=O)(=O)c1ccc(Cl)c(NC(=O)CN2CCNC(=O)C2)c1 | x | -3.7 | 0.1 | 17.4 | -15.7 | 15.0
CC(=O)c1ccc(NC(=O)C(C)OC(=O)c2ccc(NS(=O)(=O)c3ccc(F)c(F)c3)cc2)cc1 (centres undefined) | -3.0 | 1.2 | 9.2* | 16.0 | 15.4 | 15.4
COc1ccc(NC(=O)CCC(=O)OC(C(=O)c2ccccc2)c2ccccc2)cc1 (centres undefined) | 2.8 | -0.9 | 3.2 | -5.7 | -3.3 | x
Cc1cc(N/N=C/c2ccc(O)cc2O)nc(-c2ccccc2O)n1 | -6.1 | -6.6 | 10.3* | 16.4 | 10.4 | 44.0
CN(C)c1nc(N(C)C)nc(N2CC(=O)N(c3ccccc3)C2=N)n1 | x | 0.1 | 0.4 | -4.3 | -0.1 | x
CCc1cccc(C)c1NC(=O)CN(C)Cc1ccc(Br)cc1 | x | 6.7 | -0.9 | -4.8 | -1.8 | x
O=S(=O)(N1CCCCC1)n1c(Cc2ccccc2)nc2ccccc21 | 2.4 | 2.1 | 2.8 | 15.3 | 21.5 | -11.1
COc1nc(-c2ccccc2)ccc1-c1noc(-c2ccco2)n1 | 3.0 | 10.2 | 7.9 | -21.3 | -6.7 | -2.7
O=c1[nH]c(Cc2ccccn2)nc2scc(-c3ccc(Cl)cc3)c12 | x | -8.1 | 0.2 | 25.0 | 11.4 | 8.6
CCOC(=O)C(CCCOc1ccc(C(C)CC)cc1)C(=O)OCC (centres undefined) | 1.0 | 5.5 | 0.0 | -17.6 | -8.0 | 0.0
O=C(Nc1cnn(Cc2ccc(F)cc2)c1)c1cc2nc(-c3ccco3)cc(C(F)(F)F)n2n1 | 0.0 | 2.1 | 9.5* | 6.8 | 0.5 | x
COc1ccc(C2CC(c3cccs3)=NN2C(=O)CSc2nc3ccccc3s2)cc1 (centres undefined) | 3.8 | 2.4 | 5.7 | 12.8 | 10.7 | 36.7
NNC(=O)CNC(c1ccccc1)c1cc(Br)ccc1NC(=O)c1ccc(Br)cc1 (centres undefined) | 0.9 | 5.5 | -0.8 | 5.8 | 3.1 | 12.5
CN(C)CCCn1c(-c2ccccc2)nc(=S)c2c1CCCC2 | -0.2 | 1.4 | 1.5 | 23.7 | -14.7 | 0.0
COC(=O)CN1C(c2cccc(Cl)c2)=Nc2ccc(Cl)cc2C1c1ccccc1 (centres undefined) | 27.6* | 38.7* | 1.0 | -42.9 | -21.2 | x
N=c1c2c(-c3ccccc3)c(-c3ccccc3)n(Cc3ccccc3)c2ncn1CCO | 63.2* | 61.2* | 0.3 | -99.8 | -24.9 | -58.3
N#CC1(Cc2ccccc2)c2ccccc2C=CN1C(=O)c1ccccc1 (centres undefined) | 11.0 | 4.3 | 8.7* | 6.2 | -10.7 | -59.4
CN(C)CCOc1ccc(C(C)(C)c2ccccc2)cc1 | x | 0.9 | 0.8 | 9.4 | -1.8 | x
CCCCN(CC(=O)Nc1c(C)cccc1CC)C(=O)SCC | 30.7* | 21.5* | 0.8 | -16.5 | -12.9 | -55.2
COc1ccc(OCCCn2c(=O)oc3ccccc32)cc1 | 2.2 | 6.7 | -1.3 | -8.1 | 3.5 | 0.0
NC(=O)NC(=O)COC(=O)c1ccccc1OCc1ccc(F)cc1 | x | x | x | 14.7 | -0.1 | x
CCN(CC)S(=O)(=O)c1ccc(C(=O)NCc2ccc3c(c2)OCO3)cc1 | x | 1.4 | 0.7 | -10.2 | -4.8 | 78.6*
CCCCNc1nc2ccccc2[nH]1 | 3.2 | 8.1 | 0.5 | -4.4 | -16.0 | 100.0*
SMILES | NPY-Y2 antag | NPY Y1 blocker | RAM inhibit | NPY1 pot ag | NPY-Y2 PAM-ag | INS promoter inh
Cc1ccc(S(=O)(=O)N(C)C)cc1NC(=O)COC(=O)/C(=C/c1ccc(F)cc1)c1cccs1 | 2.3 | -4.1 | 1.6 | -8.1 | -0.7 | 64.3*
COC(=O)CNC(c1ccccc1)c1cc(Cl)ccc1NC(=O)c1cccc(Cl)c1 (centres undefined) | 27.6* | 33.9* | 1.5 | -33.5 | -23.6 | x
Cc1ccc(C(=O)NCCSC2CCCCC2)cc1S(=O)(=O)Nc1ccccc1 | 0.3 | -3.4 | 11.3* | 17.6 | 11.7 | x
CCN(CC(=O)NCc1ccc(F)cc1)C(=O)/C=C/c1cccs1 | x | -0.7 | -0.7 | -5.2 | 8.7 | x
COc1ccc(-c2csc3nc(C)nc(N4CCC(C)CC4)c23)cc1OC | x | 20.9* | 0.8 | -28.9 | -18.9 | x
O=C(NCC1CCCO1)C(c1ccc(F)cc1)N(Cc1ccc2c(c1)OCO2)C(=O)c1ccc(CN2CCOCC2)o1 (centres undefined) | x | 2.9 | -0.4 | 9.4 | -1.9 | x
O=C(Nc1ccsc1C(=O)NC1CC1)c1ccccc1 | 3.0 | -1.7 | 0.0 | -32.6 | -0.7 | 85.2*
O=C(Nc1ccc(Cn2cccn2)cc1)c1ccc(COc2cccc(Br)c2)cc1 | -1.9 | 4.2 | 9.9* | 0.7 | 5.1 | 13.5
CCCCCCCCOC(=O)CCc1c(C)[nH]c(=S)[nH]c1=O | 2.8 | -2.5 | 8.8* | 2.6 | -6.5 | 44.7
Cc1ccccc1C(=O)N1CCC(C(=O)Nc2ccc3c(c2)OCCO3)CC1 | 1.7 | 6.4 | 2.7 | -15.6 | -13.6 | 17.9
CCS(=O)(=O)Nc1ccc(-c2nnc(SCC(=O)OC)o2)cc1 | 2.2 | -9.3 | 0.5 | 25.9 | 23.8 | -3.0
Cc1snnc1C(=O)NC(=S)Nc1ccccc1 | x | x | x | -2.2 | -1.5 | x
Cc1ccc(CN2CCN(Cc3cnc(C)s3)CC2CCO)cc1 (centres undefined) | x | 1.6 | 1.0 | 6.5 | 1.0 | x
CC1(C)CC(=O)C(N=Nc2cc3c(cc2[N+](=O)[O-])OCCO3)=C(O)C1 | x | 4.5 | 9.5* | 9.4 | 2.4 | -8.3
Cc1noc(C)c1S(=O)(=O)N(CCc1ccccc1)Cc1ccccc1 | 20.2* | 24.3* | 1.7 | -17.4 | -23.0 | x
COc1ccccc1C(=O)COC(=O)c1ccccc1OCC(=O)Nc1ccc(SC(F)F)cc1 | 5.7 | 1.8 | 9.2* | -30.7 | -3.1 | -6.5
CC1=C(C(=O)Nc2ccc(Br)cc2)C(c2ccco2)NC(=O)N1 (centres undefined) | 3.1 | -3.6 | 4.2 | -3.4 | 0.1 | 67.7*
Cn1c(Cc2ccccc2)nnc1SCC(=O)c1ccc(Br)s1 | -2.1 | 2.1 | 2.3 | -6.8 | -17.6 | 95.5*
O=S1(=O)CCN(OCc2ccc(F)cc2Cl)CC1 | x | -2.9 | 0.7 | 2.8 | -6.0 | 66.7
Cc1cccc(C(=O)NNc2ncnc3c2cnn3C)c1 | x | -5.2 | 1.4 | 15.3 | -10.1 | 8.3
Cc1ccc(N/C(C(Cl)=C(Cl)Cl)=C(/Cl)[N+](=O)[O-])c(C)c1 | 3.5 | 5.3 | 9.4* | -29.2 | 6.1 | 7.7
CCCCCCN1C2=NCCN2c2ccccc21 | 3.8 | 7.4 | 1.1 | -12.6 | 3.5 | 83.6*
O=C(COc1ccc(Br)cc1)N/N=C1\SCC(=O)N1c1ccc(F)cc1 | 0.8 | -8.0 | 3.1 | 0.8 | -5.2 | 92.9*
